Results from PMC4455945 (Journal of the American Chemical Society, 2015).
Peptide text beside a SMILES is read from it. * marks the point of attachment. Cbz = O=C(OCc1ccccc1)*

How the values were obtained:
[1] = target: Purified 26S proteasome (Homo sapiens, UniProt P20618+P28074); test: Cleavage of Suc-LLVY-AMC by purified 26S proteasome; format: biochemical
[2] = test system: HEK-293T cells; test: Cell viability of HEK-293T cells; format: cell-based; details: concentration of 100 μM
How it was run: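 HEK-293T cells were tested alongside multiple myeloma lines after exposure to test peptoids. Viability was read as fluorescence (RFU).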

[3] = test system: HEK293-T cells; test: Anti-Ub Western blot of poly-ubiquitin conjugates in HEK293-T cells; format: cell-based; details: relative to vehicle-treated cells
[4] = target: T1, Rpn13 (Homo sapiens, UniProt Q16186); test: FP competition against fluorescently labeled 11 bound to Rpn13; format: binding; details: increasing amounts of competitor
How it was run: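 Rpn13 pre-incubated with fluorescein-labelled test peptoid to form the complex, then challenged with increasing amounts of unlabelled competitor: either a covalent Rpn13 inhibitor reported to react at Cys88, or the unlabelled form of the same peptoid. Read-out is the change in fluorescence polarization.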

[5] = target: T1, Rpn13; details: assay not described; cited from earlier work

T1 sequence (Q16186 whole entry): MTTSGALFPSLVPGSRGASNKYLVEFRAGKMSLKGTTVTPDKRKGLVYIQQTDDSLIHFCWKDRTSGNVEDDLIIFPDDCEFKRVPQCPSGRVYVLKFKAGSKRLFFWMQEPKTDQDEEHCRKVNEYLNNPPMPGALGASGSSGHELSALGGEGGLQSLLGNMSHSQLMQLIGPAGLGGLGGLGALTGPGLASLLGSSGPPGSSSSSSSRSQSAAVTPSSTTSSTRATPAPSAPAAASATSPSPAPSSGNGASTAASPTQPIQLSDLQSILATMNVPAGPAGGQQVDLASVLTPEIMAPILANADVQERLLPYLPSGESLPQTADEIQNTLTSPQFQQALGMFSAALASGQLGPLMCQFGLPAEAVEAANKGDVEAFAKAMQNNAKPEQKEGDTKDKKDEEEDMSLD

## CC(C)C[C@H](NC(=O)[C@H](Cc1ccccc1)NC(=O)c1cnccn1)B(O)O [Bortezomib]
[1]
  effect on hydrolysis of the fluorogenic peptide (fluorescence): dose-sensitive decrease of fluorescence

## CC(C)C[C@@H](C=O)NC(=O)[C@H](CC(C)C)NC(=O)[C@H](CC(C)C)NC(=O)OCc1ccccc1 [MG-132] (Cbz-Leu-Leu-Leu-aldehyde)
[2]
  cell death of HEK-293T cells at 100 μM: no significant cell death
[3]
  accumulation of ubiquitylated proteins: accumulation of ubiquitylated proteins does occur

## Cl.N[C@@H](Cc1ccccc1)C(=O)N1C/C(=C/c2ccc(Cl)c(Cl)c2)C(=O)/C(=C\c2ccc(Cl)c(Cl)c2)C1 [RA-190]
[4]
  competition of the fluorescently labeled 11-Rpn13 complex (FP signal): insensitive
[5]
  IC50: 100 nM
